Measurements from ChEMBL document CHEMBL5329174, “Discovery of benzoxazole-thiazolidinone hybrids as promising antibacterial agents against Staphylococcus aureus and Enterococcus species” (RSC Med Chem, 2023).
Converted amounts (≈) assume the structure as drawn.

Legend:
Assay type in all cases: functional
[1] = tested on: Klebsiella pneumoniae; test: Antibacterial activity against Klebsiella pneumoniae BAA-1705 assessed as reduction in bacterial growth
In short: (§1)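 CLSI broth microdilution in cation-supplemented Mueller–Hinton broth II; overnight starter cultures (37 °C, shaking, 18–24 h) adjusted by OD600 to ~10^6 CFU/mL. Compounds dosed from DMSO stocks (10 mg/mL stock) as two-fold dilutions, 64–0.5 mg/L. Plates held 37 °C, 18–24 h. MIC = lowest concentration without visible growth. Three independent runs, each in duplicate.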

[2] = tested on: Pseudomonas aeruginosa; test: Antibacterial activity against Pseudomonas aeruginosa ATCC 27853 assessed as reduction in bacterial growth; in short: as §1
[3] = tested on: Staphylococcus aureus; test: Antibacterial activity against Staphylococcus aureus ATCC 29213 assessed as reduction in bacterial growth; in short: as §1
[4] = tested on: Acinetobacter baumannii; test: Antibacterial activity against Acinetobacter baumannii BAA-1605 assessed as reduction in bacterial growth; in short: as §1
[5] = tested on: Escherichia coli; test: Antibacterial activity against Escherichia coli ATCC 25922 assessed as reduction in bacterial growth; in short: as §1

| MIC [1] [µg/mL] | MIC [2] [µg/mL] | MIC [3] [µg/mL] | MIC [4] [µg/mL] | MIC [5] [µg/mL] | Compound |
| --- | --- | --- | --- | --- | --- |
| > 64 | > 64 | 4 (≈ 10.9 µM) | > 64 | > 64 | COc1ccc(/C=C2\S/C(=N/c3nc4ccccc4o3)NC2=O)cc1O |
| > 64 | > 64 | 32 (≈ 79.9 µM) | > 64 | > 64 | O=C1N/C(=N\c2nc3ccccc3o2)S/C1=C\c1ccc(Br)cc1 |
| > 64 | > 64 | 4 (≈ 12.4 µM) | > 64 | > 64 | O=C1N/C(=N\c2nc3ccccc3o2)S/C1=C\c1ccccc1 |
| > 64 | > 64 | > 64 | > 64 | > 64 | COc1cccc(/C=C2\S/C(=N/c3nc4ccccc4o3)NC2=O)c1 |
| > 64 | > 64 | 8 (≈ 24.8 µM) | > 64 | > 64 | O=C1N/C(=N\c2nc3ccccc3o2)S/C1=C\c1ccccn1 |
| > 64 | > 64 | 16 (≈ 47.1 µM) | > 64 | > 64 | O=C1N/C(=N\c2nc3ccccc3o2)S/C1=C\c1ccccc1F |
| > 64 | > 64 | 8 (≈ 34.3 µM) | > 64 | > 64 | O=C1CS/C(=N/c2nc3ccccc3o2)N1 |
| > 64 | > 64 | 8 (≈ 23.6 µM) | > 64 | > 64 | O=C1N/C(=N\c2nc3ccccc3o2)S/C1=C\c1ccc(F)cc1 |
| > 64 | > 64 | > 64 | > 64 | > 64 | COc1ccc(/C=C2\S/C(=N/c3nc4ccccc4o3)NC2=O)cc1 |
| > 64 | > 64 | > 64 | > 64 | > 64 | CN(C)c1ccc(/C=C2\S/C(=N/c3nc4ccccc4o3)NC2=O)cc1 |
| > 64 | > 64 | > 64 | > 64 | > 64 | O=C1N/C(=N\c2nc3ccccc3o2)S/C1=C\c1ccc([N+](=O)[O-])cc1 |
| > 64 | > 64 | > 64 | > 64 | > 64 | O=C1N/C(=N\c2nc3ccccc3o2)S/C1=C\c1cccc([N+](=O)[O-])c1 |
| > 64 | > 64 | 8 (≈ 23.6 µM) | > 64 | > 64 | O=C1N/C(=N\c2nc3ccccc3o2)S/C1=C\c1cccc(F)c1 |
| > 64 | > 64 | 8 (≈ 25.7 µM) | > 64 | > 64 | O=C1N/C(=N\c2nc3ccccc3o2)S/C1=C\c1ccco1 |
| > 64 | > 64 | 16 (≈ 48.9 µM) | > 64 | > 64 | O=C1N/C(=N\c2nc3ccccc3o2)S/C1=C\c1cccs1 |
| > 64 | > 64 | 8 (≈ 21.8 µM) | > 64 | > 64 | O=C1N/C(=N\c2nc3ccccc3o2)S/C1=C\c1ccccc1[N+](=O)[O-] |
| > 64 | > 64 | 8 (≈ 22.5 µM) | > 64 | > 64 | O=C1N/C(=N\c2nc3ccccc3o2)S/C1=C\c1cccc(Cl)c1 |
| > 64 | > 64 | 16 (≈ 45 µM) | > 64 | > 64 | O=C1N/C(=N\c2nc3ccccc3o2)S/C1=C\c1ccccc1Cl |
| > 64 | > 64 | 32 (≈ 87.1 µM) | > 64 | > 64 | CSc1ccc(/C=C2\S/C(=N/c3nc4ccccc4o3)NC2=O)cc1 |
| > 64 | > 64 | 4 (≈ 11.9 µM) | > 64 | > 64 | O=C1N/C(=N\c2nc3ccccc3o2)S/C1=C\c1ccccc1O |
| > 64 | > 64 | 8 (≈ 22.5 µM) | > 64 | > 64 | O=C1N/C(=N\c2nc3ccccc3o2)S/C1=C\c1ccc(Cl)cc1 |
